Source: ChEMBL document CHEMBL1926538, “3,5-Disubstituted-thiazolidine-2,4-dione analogs as anticancer agents: design, synthesis and biological characterization” (Eur J Med Chem, 2012)
Activity calls are given as the source filed them. No cut-off for these calls is given here.

How the values were obtained:
PC-3 = test: Growth inhibition of human PC3 cells after 24 hrs by MTS assay; format: functional, cell-based
Procedure, shortened: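 Cells in RPMI 1640 with 10% heat-inactivated FBS, seeded 2 × 10⁴ cells/well and exposed 24 h. MTS reagent added, then 1 h further incubation at 37 °C, 5% CO₂. Formazan absorbance read at 490 nm. Viability expressed as percentage of untreated controls.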

U-937 [1] = test: Induction of apoptosis in human U937 cells assessed as viable cells at 10 uM after 6 hrs by annexinV-propidium iodide staining-based flow cytometric analysis (reference value: 80.3%); format: functional; conditions: U-937, 6 h, read-out: Activity
[2] = molecular target: Proto-oncogene tyrosine-protein kinase Src (Homo sapiens) (UniProt P12931); test: Inhibition of SRC at 10 uM
[3] = molecular target: Calcium/calmodulin-dependent protein kinase type IV (Homo sapiens) (UniProt Q16566); test: Inhibition of CAMK4 at 10 uM
U-937 [4] = test: Induction of apoptosis in human U937 cells assessed as necrotic cells at 10 uM after 6 hrs by annexinV-propidium iodide staining-based flow cytometric analysis (reference value: 1.2%); format: functional
[5] = molecular target: Insulin receptor (Homo sapiens) (UniProt P06213); test: Inhibition of INSR at 10 uM
[6] = molecular target: Insulin-like growth factor 1 receptor (Homo sapiens) (UniProt P08069); test: Inhibition of IGF1R at 10 uM
U-937 [7] = test: Induction of apoptosis in human U937 cells assessed as necrotic cells at 10 uM after 18 hrs by annexinV-propidium iodide staining-based flow cytometric analysis (reference value: 0.7%); format: functional
[8] = Induction of apoptosis in human M12 cells assessed as early apoptotic cells at 20 uM after 24 hrs by annexinV-propidium iodide staining-based flow cytometric analysis (reference value: 13.6%); format: functional
DU-145 [9] = test: Inhibition of PI3K-mediated Akt phosphorylation in human DU145 cells at 10 to 20 uM after 24 hrs by Western blot analysis; format: cell-based
Procedure, shortened: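 DU145 cells were grown in RPMI 1640 with 10% FBS and treated for 24 h at the indicated concentrations. Lysates were immunoblotted with phospho-Akt (Ser473) primary antibody (1:1000) and HRP secondary (1:2000), then detected by chemiluminescence. α-Tubulin reprobing checked loading.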

U-937 [10] = test: Induction of apoptosis in human U937 cells assessed as early apoptotic cells at 3 uM after 6 hrs by annexinV-propidium iodide staining-based flow cytometric analysis (reference value: 4.6%); format: functional
[11] = molecular target: Dual specificity mitogen-activated protein kinase kinase 1 (Homo sapiens) (UniProt Q02750); test: Inhibition of MEK1 at 10 uM
[12] = molecular target: Tyrosine-protein kinase ABL1 (Homo sapiens) (UniProt P00519); test: Inhibition of ABL at 10 uM
U-937 [13] = test: Induction of apoptosis in human U937 cells assessed as late apoptotic cells at 3 uM after 18 hrs by annexinV-propidium iodide staining-based flow cytometric analysis (reference value: 7.8%); format: functional
[14] = molecular target: Ribosomal protein S6 kinase alpha-5 (Homo sapiens) (UniProt O75582); test: Inhibition of MSK1 at 10 uM
[15] = molecular target: Cyclin-dependent kinase 2 (Homo sapiens) (UniProt P24941); test: Inhibition of CDK2 at 10 uM
[16] = molecular target: Serine/threonine-protein kinase Sgk1 (Homo sapiens) (UniProt O00141); test: Inhibition of SGK1 at 10 uM
[17] = molecular target: Tyrosine-protein kinase Lck (Homo sapiens) (UniProt P06239); test: Inhibition of LCK at 10 uM
[18] = Inhibition of P70S6K at 10 uM
[19] = molecular target: Dual specificity mitogen-activated protein kinase kinase 2 (Homo sapiens) (UniProt P36507); test: Inhibition of MEK2 at 10 uM
U-937 [20] = test: Induction of apoptosis in human U937 cells assessed as early apoptotic cells at 10 uM after 6 hrs by annexinV-propidium iodide staining-based flow cytometric analysis (reference value: 4.6%); format: functional
[21] = molecular target: Phosphatidylinositol 4,5-bisphosphate 3-kinase catalytic subunit alpha isoform (Homo sapiens) (UniProt P42336); test: Inhibition of PI3Kalpha at 10 uM
U-937 [22] = test: Induction of apoptosis in human U937 cells assessed as viable cells at 3 uM after 18 hrs by annexinV-propidium iodide staining-based flow cytometric analysis (reference value: 87.2%); format: functional; conditions: U-937, 18 h, read-out: Activity
[23] = molecular target: RAF proto-oncogene serine/threonine-protein kinase (Homo sapiens) (UniProt P04049); test: Inhibition of raf-mediated ERK phosphorylation in human U937 cells at 3 uM after 1 hr by Western blot analysis; format: cell-based; conditions: U-937
Procedure, shortened: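 Cells in RPMI 1640 with 10% heat-inactivated FBS, 37 °C, 5% CO2; treated in growing medium (DU145 24 h; U937 1 h at 5 × 10⁵/mL). Lysed by sonication in SDS sample buffer with protease inhibitors plus 1 mM orthovanadate and pyrophosphate, boiled 5 min. Blots blocked in 5% milk, primary antibodies 1:1000 overnight at 4 °C, HRP secondary 1:2000, chemiluminescence; α-tubulin loading control.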

[24] = Inhibition of PKGa at 10 uM
U-937 [25] = test: Cell cycle arrest in human U937 cells assessed as accumulation at S-phase after 24 hrs by propidium iodide staining-based flow cytometric analysis; format: functional
Procedure, shortened: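 Cells cultured in RPMI 1640 with 10% FBS and treated 24 h at the indicated concentrations. Stained with propidium iodide for 4 h at 4 °C in the dark. Flow cytometry gave the percentage of cells in G₀/G₁, S, G₂/M and sub-G₁ phases.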

U-937 [26] = test: Induction of apoptosis in human U937 cells assessed as viable cells at 3 uM after 6 hrs by annexinV-propidium iodide staining-based flow cytometric analysis (reference value: 80.3%); format: functional; conditions: U-937, 6 h, read-out: Activity
[27] = molecular target: Receptor-type tyrosine-protein kinase FLT3 (Homo sapiens) (UniProt P36888); test: Inhibition of FLT3 at 10 uM
[28] = molecular target: Aurora kinase A (Homo sapiens) (UniProt O14965); test: Inhibition of aurora A kinase at 10 uM
[29] = Inhibition of MSK2 at 10 uM
DU-145 [30] = test: Induction of apoptosis in human DU145 cells assessed as necrotic cells at 20 uM after 24 hrs by annexinV-propidium iodide staining-based flow cytometric analysis (reference value: 2.1%); format: functional
[31] = molecular target: c-Jun N-terminal kinase, JNK (Homo sapiens) (UniProt P45983+P53779+P45984); test: Inhibition JNK phosphorylation in human U937 cells at 1 to 10 uM after 1 hr by Western blot analysis; format: cell-based; conditions: U-937
Procedure, shortened: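 U937 cells at 5 × 10^5/mL were exposed to compound for 1 h, then sonicated in SDS/DTT sample buffer with protease inhibitors plus 1 mM orthovanadate and pyrophosphate, and boiled 5 min. Blots were blocked in 5% milk, probed with primary antibody overnight at 4 °C and 1:2000 HRP secondary, and read by chemiluminescence. α-Tubulin reprobe served as loading control. Blots shown represent one of three experiments.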

[32] = molecular target: Serine/threonine-protein kinase MARK1 (Homo sapiens) (UniProt Q9P0L2); test: Inhibition of MARK1 at 10 uM
Chain of Serine/threonine-protein kinase MARK1 (Homo sapiens) (Q9P0L2 whole entry, looked up): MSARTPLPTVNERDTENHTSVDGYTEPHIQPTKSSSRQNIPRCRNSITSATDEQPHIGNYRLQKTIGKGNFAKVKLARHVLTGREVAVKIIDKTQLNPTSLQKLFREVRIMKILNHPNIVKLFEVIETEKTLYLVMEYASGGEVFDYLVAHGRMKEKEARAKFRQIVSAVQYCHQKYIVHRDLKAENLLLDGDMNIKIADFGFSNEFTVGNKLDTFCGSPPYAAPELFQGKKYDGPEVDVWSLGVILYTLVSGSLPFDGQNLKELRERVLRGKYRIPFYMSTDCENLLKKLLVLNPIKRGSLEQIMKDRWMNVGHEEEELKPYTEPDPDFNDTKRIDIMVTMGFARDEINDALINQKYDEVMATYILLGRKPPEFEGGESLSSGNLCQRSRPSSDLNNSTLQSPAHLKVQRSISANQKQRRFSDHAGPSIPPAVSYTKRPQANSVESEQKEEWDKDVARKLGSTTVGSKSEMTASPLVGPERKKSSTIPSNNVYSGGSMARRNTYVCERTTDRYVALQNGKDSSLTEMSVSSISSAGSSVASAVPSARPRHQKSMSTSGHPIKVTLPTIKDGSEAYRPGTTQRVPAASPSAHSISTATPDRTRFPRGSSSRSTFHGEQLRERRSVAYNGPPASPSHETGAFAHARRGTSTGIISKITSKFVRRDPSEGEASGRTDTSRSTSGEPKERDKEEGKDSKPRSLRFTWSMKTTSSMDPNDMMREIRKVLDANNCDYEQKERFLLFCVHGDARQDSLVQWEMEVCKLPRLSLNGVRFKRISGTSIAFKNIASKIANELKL

Chain of Dual specificity mitogen-activated protein kinase kinase 1 (Homo sapiens) (Q02750 whole entry): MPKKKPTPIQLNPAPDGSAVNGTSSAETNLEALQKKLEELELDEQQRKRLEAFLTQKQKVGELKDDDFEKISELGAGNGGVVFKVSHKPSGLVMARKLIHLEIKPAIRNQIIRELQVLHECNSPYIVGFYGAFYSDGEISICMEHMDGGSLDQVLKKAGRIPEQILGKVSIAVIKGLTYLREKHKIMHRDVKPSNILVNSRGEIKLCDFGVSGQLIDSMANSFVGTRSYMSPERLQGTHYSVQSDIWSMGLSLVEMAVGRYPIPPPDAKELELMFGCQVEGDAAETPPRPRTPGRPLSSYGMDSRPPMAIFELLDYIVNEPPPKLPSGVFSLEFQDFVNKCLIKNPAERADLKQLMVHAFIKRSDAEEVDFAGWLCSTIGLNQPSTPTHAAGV
Chain of Tyrosine-protein kinase ABL1 (Homo sapiens) (P00519 whole entry): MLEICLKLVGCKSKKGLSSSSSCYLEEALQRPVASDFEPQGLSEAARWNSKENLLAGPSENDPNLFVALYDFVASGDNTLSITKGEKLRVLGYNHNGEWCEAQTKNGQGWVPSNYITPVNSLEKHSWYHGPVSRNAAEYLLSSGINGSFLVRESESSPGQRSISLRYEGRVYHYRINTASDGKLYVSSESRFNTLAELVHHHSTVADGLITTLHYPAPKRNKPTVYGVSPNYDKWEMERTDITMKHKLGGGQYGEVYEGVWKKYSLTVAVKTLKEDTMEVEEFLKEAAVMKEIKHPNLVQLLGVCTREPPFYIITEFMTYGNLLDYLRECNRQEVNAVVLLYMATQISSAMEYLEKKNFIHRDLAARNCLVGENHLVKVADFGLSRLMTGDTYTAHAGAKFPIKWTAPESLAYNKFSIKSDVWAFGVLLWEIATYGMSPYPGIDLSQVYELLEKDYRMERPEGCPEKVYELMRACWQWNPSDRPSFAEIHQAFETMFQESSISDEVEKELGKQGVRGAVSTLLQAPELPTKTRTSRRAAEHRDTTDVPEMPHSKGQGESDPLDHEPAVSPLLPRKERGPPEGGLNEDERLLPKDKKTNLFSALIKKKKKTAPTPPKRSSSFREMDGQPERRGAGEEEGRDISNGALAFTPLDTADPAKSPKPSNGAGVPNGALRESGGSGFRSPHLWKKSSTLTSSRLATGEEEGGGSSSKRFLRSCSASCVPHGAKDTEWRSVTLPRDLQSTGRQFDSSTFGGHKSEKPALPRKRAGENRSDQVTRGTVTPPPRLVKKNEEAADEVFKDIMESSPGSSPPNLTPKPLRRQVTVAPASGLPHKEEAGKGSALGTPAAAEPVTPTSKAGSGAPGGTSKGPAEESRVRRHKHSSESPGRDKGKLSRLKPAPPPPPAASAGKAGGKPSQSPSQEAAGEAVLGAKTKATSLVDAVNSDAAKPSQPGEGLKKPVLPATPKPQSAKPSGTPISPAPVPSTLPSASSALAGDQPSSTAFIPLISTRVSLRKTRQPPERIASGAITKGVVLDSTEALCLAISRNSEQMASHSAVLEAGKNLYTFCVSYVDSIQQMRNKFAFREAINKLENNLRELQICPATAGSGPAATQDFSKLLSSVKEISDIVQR
Chain of Receptor-type tyrosine-protein kinase FLT3 (Homo sapiens) (P36888 whole entry): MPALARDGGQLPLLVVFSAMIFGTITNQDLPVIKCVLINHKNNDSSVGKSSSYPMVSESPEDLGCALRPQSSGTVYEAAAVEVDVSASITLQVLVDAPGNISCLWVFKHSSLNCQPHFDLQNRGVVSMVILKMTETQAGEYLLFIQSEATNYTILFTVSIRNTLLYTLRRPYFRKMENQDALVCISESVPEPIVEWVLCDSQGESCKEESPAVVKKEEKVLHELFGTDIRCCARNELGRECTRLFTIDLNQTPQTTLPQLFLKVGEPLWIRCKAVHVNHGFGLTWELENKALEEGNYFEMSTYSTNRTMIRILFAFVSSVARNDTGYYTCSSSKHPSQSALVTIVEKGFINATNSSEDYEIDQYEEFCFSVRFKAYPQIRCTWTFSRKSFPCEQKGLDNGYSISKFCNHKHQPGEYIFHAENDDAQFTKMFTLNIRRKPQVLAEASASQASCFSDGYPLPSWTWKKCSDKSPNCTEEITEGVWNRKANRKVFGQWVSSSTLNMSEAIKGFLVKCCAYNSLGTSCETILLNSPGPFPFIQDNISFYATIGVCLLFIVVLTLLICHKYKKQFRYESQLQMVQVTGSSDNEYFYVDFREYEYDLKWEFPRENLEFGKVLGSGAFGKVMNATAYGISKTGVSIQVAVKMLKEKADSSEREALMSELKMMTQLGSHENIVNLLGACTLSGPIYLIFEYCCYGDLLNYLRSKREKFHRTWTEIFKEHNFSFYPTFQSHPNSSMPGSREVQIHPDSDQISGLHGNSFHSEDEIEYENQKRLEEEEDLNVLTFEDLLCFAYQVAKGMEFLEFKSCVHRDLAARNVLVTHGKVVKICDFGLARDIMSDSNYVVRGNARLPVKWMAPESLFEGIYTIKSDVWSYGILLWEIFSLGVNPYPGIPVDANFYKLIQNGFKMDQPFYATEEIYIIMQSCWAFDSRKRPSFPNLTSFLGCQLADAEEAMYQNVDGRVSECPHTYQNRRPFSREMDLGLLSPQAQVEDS
Chain of RAF proto-oncogene serine/threonine-protein kinase (Homo sapiens) (P04049 whole entry): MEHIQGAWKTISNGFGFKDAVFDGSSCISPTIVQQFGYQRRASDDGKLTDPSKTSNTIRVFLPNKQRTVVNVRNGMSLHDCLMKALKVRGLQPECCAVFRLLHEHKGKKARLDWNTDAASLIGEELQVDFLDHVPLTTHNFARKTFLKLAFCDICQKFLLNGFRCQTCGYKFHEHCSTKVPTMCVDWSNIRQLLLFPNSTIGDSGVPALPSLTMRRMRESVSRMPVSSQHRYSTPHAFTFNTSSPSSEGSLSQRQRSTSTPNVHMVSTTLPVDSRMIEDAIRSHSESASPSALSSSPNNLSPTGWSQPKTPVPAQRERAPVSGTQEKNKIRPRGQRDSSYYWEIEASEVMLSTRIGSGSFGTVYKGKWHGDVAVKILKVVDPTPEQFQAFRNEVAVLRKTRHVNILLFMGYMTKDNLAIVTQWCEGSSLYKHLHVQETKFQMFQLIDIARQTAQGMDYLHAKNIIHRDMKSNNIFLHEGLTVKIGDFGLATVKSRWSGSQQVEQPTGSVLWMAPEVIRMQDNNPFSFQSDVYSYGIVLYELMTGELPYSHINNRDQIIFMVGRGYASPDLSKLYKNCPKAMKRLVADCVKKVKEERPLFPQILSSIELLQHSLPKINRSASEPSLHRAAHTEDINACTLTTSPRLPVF
Chain of Phosphatidylinositol 4,5-bisphosphate 3-kinase catalytic subunit alpha isoform (Homo sapiens) (P42336 whole entry, canonical isoform): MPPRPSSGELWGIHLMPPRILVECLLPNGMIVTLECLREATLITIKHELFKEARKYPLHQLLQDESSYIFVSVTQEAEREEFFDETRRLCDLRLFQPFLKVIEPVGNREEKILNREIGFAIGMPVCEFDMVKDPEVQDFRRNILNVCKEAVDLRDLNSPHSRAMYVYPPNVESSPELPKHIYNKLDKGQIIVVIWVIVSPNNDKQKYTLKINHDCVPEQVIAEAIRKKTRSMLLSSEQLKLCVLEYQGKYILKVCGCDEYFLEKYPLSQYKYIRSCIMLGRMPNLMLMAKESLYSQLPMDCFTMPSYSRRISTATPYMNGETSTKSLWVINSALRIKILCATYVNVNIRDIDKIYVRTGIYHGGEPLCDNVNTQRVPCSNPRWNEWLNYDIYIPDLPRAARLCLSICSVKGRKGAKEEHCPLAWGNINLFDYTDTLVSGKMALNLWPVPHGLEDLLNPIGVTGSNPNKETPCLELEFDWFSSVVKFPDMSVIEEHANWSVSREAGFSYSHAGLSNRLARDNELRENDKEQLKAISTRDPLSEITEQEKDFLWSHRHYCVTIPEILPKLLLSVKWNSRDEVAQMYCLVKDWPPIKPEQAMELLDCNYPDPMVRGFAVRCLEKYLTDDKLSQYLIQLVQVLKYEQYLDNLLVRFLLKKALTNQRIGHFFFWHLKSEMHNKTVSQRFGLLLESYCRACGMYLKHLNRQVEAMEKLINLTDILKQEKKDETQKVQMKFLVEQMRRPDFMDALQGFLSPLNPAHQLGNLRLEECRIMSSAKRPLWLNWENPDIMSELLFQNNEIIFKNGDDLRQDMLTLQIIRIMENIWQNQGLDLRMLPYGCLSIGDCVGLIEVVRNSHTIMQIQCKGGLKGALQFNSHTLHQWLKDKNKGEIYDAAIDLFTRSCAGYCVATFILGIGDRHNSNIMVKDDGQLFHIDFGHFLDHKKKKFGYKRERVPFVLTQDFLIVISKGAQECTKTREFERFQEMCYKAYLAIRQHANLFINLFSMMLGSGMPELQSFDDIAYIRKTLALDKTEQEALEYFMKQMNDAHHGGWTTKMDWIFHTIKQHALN

- inhibition [2]: 2%
- inhibition [3]: 71%
- inhibition [5]: -2%
- inhibition [6]: -5%
- inhibition [11]: 69%
- inhibition [12]: 6%
- inhibition [14]: 6%
- inhibition [15]: -2%
- inhibition [16]: 14%
- inhibition [17]: 4%
- inhibition [18]: 5%
- inhibition [19]: 27%
- inhibition [21]: 45%
- inhibition [23]: Active
- inhibition [24]: -2%
- inhibition [27]: 38%
- inhibition [28]: -4%
- inhibition [29]: 3%
- inhibition [31]: inactive
- inhibition [32]: 0%
SMILES: NCCN1C(=O)S/C(=C\CCC2CCCCC2)C1=O
- growth inhibition (GI) (PC-3): Active
- viability at 10 µM (U-937 [1]): 40.2%
- Activity (U-937 [4]): 1.4%
- Activity (U-937 [7]): 2.1%
- Activity [8]: 29.2%
- inhibition (DU-145 [9]): Active
- Activity (U-937 [10]): 3.8%
- Activity (U-937 [13]): 5.7%
- Activity (U-937 [20]): 14.2%
- viability at 3 µM (U-937 [22]): 90.1%
- Activity (U-937 [25]): Dose-dependent effect
- viability at 3 µM (U-937 [26]): 75.7%
- Activity (DU-145 [30]): 3.2%
